Assay results from ChEMBL document CHEMBL1142060, “Dysoxylins A-D, tetranortriterpenoids with potent anti-RSV activity from Dysoxylum gaudichaudianum” (J Nat Prod, 2007).
Converted amounts (≈) assume the structure as drawn.

Experiments:
[1] = test system: Respiratory syncytial virus; assay: Antiviral activity against RSV A2 in MA104 cells by plaque reduction assay; type: functional, organism-based; settings: human respiratory syncytial virus
Summary of the method: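 MA-104 monolayers infected with 200 PFU/well RSV A2, adsorbed 2.5 h at 37 °C in serum-free MEM. Inoculum removed and agarose overlay added; each compound dilution plated in duplicate. Plaques counted after 4 days and expressed as percent of control. EC50 (µg/mL) derived by regression of mean percent of control at each concentration.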

[2] = test system: Respiratory syncytial virus; assay: Antiviral activity against RSV A2 in MA104 cells by CPE assay; type: functional, organism-based; settings: human respiratory syncytial virus
Summary of the method: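 RSV strain A2 grown in MA-104 cells; cells passaged in MEM with 9% fetal bovine serum and 0.1% NaHCO3. Cytopathic-effect inhibition read-out. Activity expressed as 50% effective concentration (EC50) in µg/mL.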

| Structure (SMILES) | EC50 [1] [µg/mL] | IC50 [1] [µg/mL] | EC50 [2] [µg/mL] | IC50 [2] [µg/mL] |
| --- | --- | --- | --- | --- |
| C/C=C(/C)C(=O)O[C@@H]1[C@@H]2OC[C@]3(C)[C@H](O)C[C@H](OC(C)=O)[C@@](C)([C@@H]23)[C@H]2C[C@H](OC(C)=O)[C@]3(C)C(=CC[C@H]3C3COC(=O)C3)[C@]12C (stereo partly drawn) [DYSOXYLIN A] | 150 (≈ 239 µM) | 112 (≈ 178 µM) | 2 (≈ 3.18 µM) | 150 (≈ 239 µM) |
| CC(=O)O[C@H]1C[C@H]2[C@](C)(C3=CC[C@@H](C4COC(=O)C4)[C@@]31C)[C@H](OC(=O)c1ccccc1)[C@@H]1OC[C@]3(C)[C@H](O)C[C@H](OC(C)=O)[C@@]2(C)[C@@H]13 (stereo partly drawn) [DYSOXYLIN B] | 30 (≈ 46.1 µM) | 7 (≈ 10.8 µM) | 4 (≈ 6.15 µM) | 16 (≈ 24.6 µM) |
| CCC(C)C(=O)O[C@@H]1[C@@H]2OC[C@]3(C)[C@H](O)C[C@H](OC(C)=O)[C@@](C)([C@@H]23)[C@H]2C[C@H](OC(C)=O)[C@]3(C)C(=CC[C@H]3C3COC(=O)C3)[C@]12C (stereo partly drawn) [DYSOXYLIN C] | 146 (≈ 231 µM) | 52 (≈ 82.4 µM) |  |  |
| CC(=O)O[C@H]1C[C@H]2[C@](C)(C3=CC[C@@H](C4COC(=O)C4)[C@@]31C)[C@H](OC(=O)/C=C(\C)C(C)C)[C@@H]1OC[C@]3(C)[C@H](O)C[C@H](OC(C)=O)[C@@]2(C)[C@@H]13 (stereo partly drawn) [DYSOXYLIN D] | 40 (≈ 60.9 µM) | 42 (≈ 63.9 µM) | 1 (≈ 1.52 µM) | > 200 |
| NC(=O)c1ncn([C@@H]2O[C@H](CO)[C@@H](O)[C@H]2O)n1 [RIBAVIRIN] | 20 (≈ 81.9 µM) | 460 (≈ 1880 µM) | 3.6 (≈ 14.7 µM) | 180 (≈ 737 µM) |
